Measurements published in ChEMBL document CHEMBL6134787, “Fexinidazole optimization: enhancing anti-leishmanial profile, metabolic stability and hERG safety” (RSC Med Chem, 2024).

How the values were obtained:
[1] = target: T1, Voltage-gated inwardly rectifying potassium channel KCNH2 (Homo sapiens, UniProt Q12809); test: Inhibition of human ERG stably overexpressed in HEK293 cells incubated for 30 mins by FLIPR assay; format: toxicity, cell-based; conditions: for IC25: human, hek293, 0.5 h, time 30 min
T1 sequence (Q12809 whole entry): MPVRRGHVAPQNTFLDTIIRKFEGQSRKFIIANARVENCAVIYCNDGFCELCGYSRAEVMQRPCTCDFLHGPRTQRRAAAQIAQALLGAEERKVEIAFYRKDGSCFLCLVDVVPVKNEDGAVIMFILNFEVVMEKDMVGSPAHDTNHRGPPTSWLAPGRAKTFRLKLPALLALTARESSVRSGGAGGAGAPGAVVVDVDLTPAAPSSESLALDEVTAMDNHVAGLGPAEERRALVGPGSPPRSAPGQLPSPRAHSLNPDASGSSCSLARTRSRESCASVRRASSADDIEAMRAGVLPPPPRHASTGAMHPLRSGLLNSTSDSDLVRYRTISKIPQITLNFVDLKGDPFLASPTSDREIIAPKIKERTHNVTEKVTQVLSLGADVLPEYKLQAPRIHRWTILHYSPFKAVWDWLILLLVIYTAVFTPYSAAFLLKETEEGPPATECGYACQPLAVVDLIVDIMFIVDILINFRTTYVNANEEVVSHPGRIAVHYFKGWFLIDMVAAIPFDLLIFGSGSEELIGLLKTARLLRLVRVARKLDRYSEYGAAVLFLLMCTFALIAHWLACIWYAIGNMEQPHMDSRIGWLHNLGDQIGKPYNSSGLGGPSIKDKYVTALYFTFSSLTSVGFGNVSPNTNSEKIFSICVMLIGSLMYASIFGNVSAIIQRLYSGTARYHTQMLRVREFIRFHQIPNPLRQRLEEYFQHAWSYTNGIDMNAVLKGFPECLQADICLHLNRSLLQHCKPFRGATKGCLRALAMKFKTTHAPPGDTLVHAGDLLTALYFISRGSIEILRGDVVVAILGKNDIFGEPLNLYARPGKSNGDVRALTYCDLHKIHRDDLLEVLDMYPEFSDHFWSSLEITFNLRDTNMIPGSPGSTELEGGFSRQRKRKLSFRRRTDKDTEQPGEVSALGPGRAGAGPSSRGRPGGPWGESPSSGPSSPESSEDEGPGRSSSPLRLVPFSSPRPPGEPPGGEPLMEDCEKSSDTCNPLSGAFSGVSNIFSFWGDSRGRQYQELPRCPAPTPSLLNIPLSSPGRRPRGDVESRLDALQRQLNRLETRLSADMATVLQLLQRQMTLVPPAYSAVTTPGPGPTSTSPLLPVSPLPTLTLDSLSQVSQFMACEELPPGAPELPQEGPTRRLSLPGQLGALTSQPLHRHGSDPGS

[2] = target: T1, Voltage-gated inwardly rectifying potassium channel KCNH2; test: Inhibition of human ERG stably overexpressed in HEK293 cells at 100 uM incubated for 30 mins by FLIPR assay; format: toxicity, cell-based; conditions: hek293, 0.5 h, 100 µM
How it was run: (§1)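 HEK-293 cells stably expressing hERG, seeded at 60 000/well and grown 24 h. Compounds were added in DMSO (final 0.5%) and incubated 30 min in the dark. After 20 s baseline, Tl+ stimulus (3 mM) was added and fluorescence (ex 485/em 535 nm) recorded for 2.5 min.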

[3] = Metabolic stability in rat liver microsome assessed as compound remaining at 20 uM measured after 32 mins in presence of NADP and GSH by HPLC analysis; format: ADME; conditions: liver microsomes, read-out: Stability
How it was run: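 Rat liver microsomes (final 2 mg/mL) in 50 mM phosphate pH 7.4 with 0.3 mM NADP+, 5.3 mM glucose-6-phosphate, G6PDH, 10 mM MgCl2 and 5 mM EDTA. 20 μM compound added at 37 °C. Aliquots at 0, 16 and 32 min were quenched in ice-cold acetonitrile and centrifuged. HPLC peak area at 254/280 nm was expressed relative to 0 min.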

[4] = Hepatotoxicity against mouse TAMH cells assessed as cell viability at 125 uM incubated for 48 hrs by MTT assay; format: toxicity, cell-based
How it was run: (§2)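 TAMH mouse liver cells in FCS-free DMEM/F12 with 5% PANEXIN NTA, 10 mM nicotinamide and gentamicin. Seeded at 20 000/well and attached 24 h at 37 °C, 5% CO2. DMSO-diluted compounds were applied for 24 or 48 h. MTT was added for 4 h, formazan dissolved in DMSO and A570 read. Viability was background-corrected and expressed relative to DMSO controls; mean ± SD, ≥3 experiments.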

[5] = Hepatotoxicity against human HepG2 cells assessed as cell viability at 125 uM incubated for 48 hrs by MTT assay; format: toxicity, cell-based; conditions: hepg2, 48 h, 125 µM
How it was run: (§3)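 HEP-G2 cells in RPMI 1640 + 10% heat-inactivated FBS, penicillin/streptomycin. Seeded at 15 000/well and attached 24 h at 37 °C, 5% CO2. Compounds were serially diluted in DMSO, with 24 or 48 h exposure. MTT (2.5 mg/mL solution) was added for 4 h, formazan dissolved in DMSO and A570 read. Viability was background-corrected against DMSO-treated cell controls; mean ± SD, ≥3 experiments.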

[6] = test system: Leishmania donovani; test: Antileishmanial activity against miltefosine resistant Leishmania donovani HU3MILR40 promastigotes […] assessed as inhibition of parasite growth incubated for 72 hrs by automatic microtiter plate reader analysis; format: functional, organism-based
How it was run: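 Promastigote (free parasite) assay: Schneider's Drosophila medium with 4 mM glutamine, 25 μg mL−1 gentamicin, 10% heat-inactivated FBS, pH 6.9, 27 °C. 1.5 × 10^5 promastigotes per well exposed to a concentration series for 72 h at 27 °C.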

[7] = test system: Leishmania donovani; test: Antileishmanial activity against wild type Leishmania donovani HU3 promastigotes […] assessed as inhibition of parasite growth incubated for 72 hrs by automatic microtiter plate reader analysis; format: functional, organism-based
[8] = test system: Leishmania amazonensis; test: Antileishmanial activity against wild type Leishmania amazonensis LV78 promastigotes […] assessed as inhibition of parasite growth incubated for 72 hrs by automatic microtiter plate reader analysis; format: functional, organism-based
How it was run: (§4)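 Promastigotes were grown in Schneider's medium (4 mM glutamine, gentamicin, 10% heat-inactivated FBS, pH 6.9, 27 °C). Cells were seeded at 1.5 × 10^5/well and exposed to a concentration series for 72 h at 27 °C.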

[9] = Cytotoxicity against mouse L929 cells assessed as inhibition of cell growth incubated for 72 hrs by MTS assay; format: toxicity, cell-based
How it was run: (§5)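 Cells in DMEM + 10% heat-inactivated FBS with penicillin/streptomycin at 37 °C, 5% CO2. They were seeded at 1 × 10^4/well and incubated with a concentration series for 72 h at 37 °C. Viability was read by MTS/PMS assay at 490 nm and IC50 derived.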

[10] = Hepatotoxicity against mouse TAMH cells assessed as cell viability at 7.8 to 125 uM incubated for 24 to 48 hrs by MTT assay; format: toxicity, cell-based; conditions: dose lower 7.8 µM, time lower 24 hrs, dose upper 125 µM, time upper 48 hrs, read-out: Activity; how it was run: as §2
[11] = test system: RAW264.7; test: Cytotoxicity against mouse RAW264.7 cells assessed as inhibition of cell growth incubated for 72 hrs by MTS assay; format: functional, cell-based; conditions: RAW264.7, 72 h; how it was run: as §5
[12] = Metabolic stability in rat liver S9 fraction assessed as compound remaining at 20 uM measured after 32 mins in presence of NADP and GSH by HPLC analysis; format: ADME, subcellular; conditions: read-out: Stability
How it was run: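 Rat liver S9 (final 4 mg/mL) in 50 mM phosphate pH 7.4 with NADPH-regenerating system (0.3 mM NADP+, 5.3 mM glucose-6-phosphate, G6PDH), 10 mM MgCl2 and 5 mM EDTA. Pre-warmed 10 min at 37 °C, then 20 μM compound and 5.5 μM GSH added. Samples taken at 0, 16 and 32 min were quenched in ice-cold acetonitrile. HPLC (254/280 nm) peak area was expressed relative to 0 min.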

[13] = test system: Leishmania major; test: Antileishmanial activity against wild type Leishmania major FV1 promastigotes […] assessed as inhibition of parasite growth incubated for 72 hrs by automatic microtiter plate reader analysis; format: functional, organism-based; how it was run: as §4
[14] = test system: Leishmania braziliensis; test: Antileishmanial activity against wild type Leishmania braziliensis UA847 promastigotes […] assessed as inhibition of parasite growth incubated for 72 hrs by automatic microtiter plate reader analysis; format: functional, organism-based; how it was run: as §4
[15] = test system: Leishmania braziliensis; test: Antileishmanial activity against wild type Leishmania braziliensis UA847 amastigotes infected in mouse peritoneal macrophage assessed as inhibition of parasite growth incubated for 72 hrs by giemsa staining based analysis; format: functional, organism-based
How it was run: (§6)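 Mouse peritoneal macrophages (1 × 10^5/well on coverslips, DMEM + 10% heat-inactivated FBS, penicillin/streptomycin) adhered overnight at 37 °C, 5% CO2. They were infected overnight with late-log promastigotes at a 20:1 parasite:macrophage ratio. Cells were then treated with compound for 72 h at 37 °C and Giemsa-stained. Amastigotes per 100 macrophages were counted to derive IC50; mean ± SD of 3–4 independent experiments.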

[16] = test system: Leishmania donovani; test: Antileishmanial activity against wild type Leishmania donovani HU3 amastigotes infected in mouse peritoneal macrophage assessed as inhibition of parasite growth incubated for 72 hrs by giemsa staining based analysis; format: functional, organism-based
How it was run: (§7)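 Mouse peritoneal macrophages in DMEM + 10% heat-inactivated FBS, penicillin/streptomycin; 1 × 10^5 cells per well on coverslips, adhered overnight at 37 °C, 5% CO2, non-adherent cells washed off. Infected overnight with late-log promastigotes at parasite:macrophage 40:1. Compound exposure 72 h at 37 °C; Giemsa stain, amastigotes per 100 macrophages counted, IC50 derived; means ± SD of 3–4 independent experiments.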

[17] = test system: Leishmania amazonensis; test: Antileishmanial activity against wild type Leishmania amazonensis LV78 amastigotes infected in mouse peritoneal macrophage assessed as inhibition of parasite growth incubated for 72 hrs by giemsa staining based analysis; format: functional, organism-based; how it was run: as §6
[18] = test system: Leishmania donovani; test: Antileishmanial activity against miltefosine resistant Leishmania donovani HU3MILR40 amastigotes infected in mouse peritoneal macrophage assessed as inhibition of parasite growth incubated for 72 hrs by giemsa staining based analysis; format: functional, organism-based; how it was run: as §7
[19] = Cytotoxicity against mouse peritoneal macrophage assessed as inhibition of cell growth incubated for 72 hrs by giemsa staining based analysis; format: toxicity; conditions: peritoneal macrophages
[20] = Metabolic stability in rat liver microsome assessed as parent compound remaining at 50 degreeC measured after 16 mins after heat treatment by HPLC analysis; conditions: liver microsomes, heat-treated
[21] = Metabolic stability in rat liver microsome assessed as drug metabolism measured up to 32 mins in absence of inhibitor by HPLC analysis relative to control; conditions: liver microsomes, without inhibitor
[22] = target: T2, hERG (KCNH2) (Homo sapiens, UniProt Q12809); test: Inhibition of human ERG stably overexpressed in HEK293 cells assessed as remaining activity at 25 uM incubated for 30 mins by FLIPR assay; format: toxicity, cell-based; conditions: HEK293 cells stably overexpressing hERG, read-out: Activity; how it was run: as §1
T2 sequence (Q12809 whole entry): as above

[23] = Hepatotoxicity against mouse TAMH cells assessed as cell viability at 62.5 uM incubated for 48 hrs by MTT assay; format: toxicity, cell-based; conditions: read-out: Activity; how it was run: as §2
[24] = Hepatotoxicity against human HepG2 cells assessed as cell viability at 62.5 uM incubated for 48 hrs by MTT assay; format: toxicity, cell-based; conditions: read-out: Activity; how it was run: as §3
[25] = Metabolic stability in rat liver microsome assessed as parent compound remaining at 50 degreeC measured after 32 mins after heat treatment by HPLC; conditions: liver microsomes, heat-treated
[26] = target: T2, hERG (KCNH2); test: Inhibition of human ERG stably overexpressed in HEK293 cells assessed as remaining activity at 6 uM incubated for 30 mins by FLIPR assay; format: toxicity, cell-based; conditions: HEK293 cells stably overexpressing hERG, read-out: Activity; how it was run: as §1

SMILES	IC25 [1] [µM]	remaining at 32 min, 20 µM [3] [%]	IC50 [6] [µM]	IC50 [7] [µM]	IC50 [8] [µM]	IC50 at 72 h [9] [µM]	viability at up to 125 µM [10] [%]	IC50 [11] [µM]	remaining at 32 min, 20 µM [12] [%]	IC50 [13] [µM]	IC50 [14] [µM]	IC50 [15] [µM]	IC50 [16] [µM]	IC50 [17] [µM]	IC50 [18] [µM]	IC50 at 72 h [19] [µM]	metabolised at 32 min [21] [%]	further results
Cn1c([N+](=O)[O-])cnc1COc1ccc([S+](C)[O-])cc1 (centres undefined) [FEXINIDAZOLE SULFOXIDE]	> 100	100	4.3	3.4	7.8	> 100	> 50	> 100	100	1.4	4.3	–	–	–	–	–	–	inhibition (INH) [2]: Not_active; Activity [4]: Non-toxic; Activity [5]: Non-toxic
CCc1ccc(OCc2ncc([N+](=O)[O-])n2C)cc1	14.9	0	5.3	5	4.5	71.8	> 50	> 68.5	96.4	1.4	3.9	> 10	> 10	> 10	> 10	> 100	100	remaining at 16 min [20]: 16%
CSc1ccc(OCc2ncc([N+](=O)[O-])n2C)cc1 [FEXINIDAZOLE]	8.6	0	5.5	3.3	7	> 100	–	> 100	73.4	1.9	3.9	> 10	> 10	> 10	> 10	> 82	100	IC50 [1]: ~10.7 µM; activity at 0.5 h, 25 µM [22]: 34%; viability at 48 h, 62.5 µM [23]: 90%; viability at 48 h, 62.5 µM [24]: 95%; remaining at 32 min [25]: 11%; activity at 0.5 h, 6 µM [26]: 78%
